In ChEMBL document CHEMBL3603742, “Design, synthesis and cytotoxicity studies of dithiocarbamate ester derivatives of emetine in prostate cancer cell lines” (Bioorg Med Chem, 2015):

Tests used:
Type in all cases: functional, cell-based
PC-3 [1] = assay: Cytotoxicity against human PC3 cells after 3 days by MTT assay; conditions: PC-3, 72 h
How it was run: (§1)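 Human prostate lines from ATCC were kept in log phase in RPMI with 10% FBS, 1% L-glutamine and 1% penicillin-streptomycin at 37 °C, 5% CO2. PC3 and DU145 were seeded at 2.5 X 10^3 cells/well and LNCaP at 6 X 10^3 cells/well, then left 24 h. Cells were exposed continuously to 0.01–10 μM (0.1% DMSO final; DMSO controls), with MTT viability read on days 3, 5 and 7.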

LNCaP [2] = assay: Cytotoxicity against human LNCAP cells after 3 days by MTT assay; conditions: 72 h; how it was run: as §1
PC-3 [3] = assay: Cytotoxicity against human PC3 cells after 7 days by MTT assay; conditions: PC-3, 168 h; how it was run: as §1
DU-145 [4] = assay: Cytotoxicity against human DU145 cells after 7 days by MTT assay; conditions: DU-145, 168 h; how it was run: as §1
PC-3 [5] = assay: Cytotoxicity against human PC3 cells after 5 days by MTT assay; conditions: PC-3, 120 h; how it was run: as §1
LNCaP [6] = assay: Cytotoxicity against human LNCAP cells after 5 days by MTT assay; conditions: 120 h; how it was run: as §1
DU-145 [7] = assay: Cytotoxicity against human DU145 cells after 3 days by MTT assay; conditions: DU-145, 72 h; how it was run: as §1
DU-145 [8] = assay: Cytotoxicity against human DU145 cells after 5 days by MTT assay; conditions: DU-145, 120 h; how it was run: as §1
LNCaP [9] = assay: Cytotoxicity against human LNCAP cells after 7 days by MTT assay; conditions: 168 h; how it was run: as §1

SMILES	IC50 (PC-3 [1]) [nM]	IC50 (LNCaP [2]) [nM]	IC50 (PC-3 [3]) [nM]	IC50 (DU-145 [4]) [nM]	IC50 (PC-3 [5]) [nM]	IC50 (LNCaP [6]) [nM]	IC50 (DU-145 [7]) [nM]	IC50 (DU-145 [8]) [nM]	IC50 (LNCaP [9]) [nM]
CC[C@H]1CN2CCc3cc(OC)c(OC)cc3[C@@H]2C[C@@H]1C[C@@H]1c2cc(OC)c(OC)cc2CCN1C(=S)SCCCCC(=O)OC	8260	4780	4360	2250	4860	2310	3220	3150	1760
CC[C@H]1CN2CCc3cc(OC)c(OC)cc3[C@@H]2C[C@@H]1C[C@@H]1c2cc(OC)c(OC)cc2CCN1C(=S)SCCN1C(=O)c2ccccc2C1=O	3210	3220	2380	3050	2770	2800	3810	3580	2300
CC[C@H]1CN2CCc3cc(OC)c(OC)cc3[C@@H]2C[C@@H]1C[C@@H]1c2cc(OC)c(OC)cc2CCN1C(=S)S	442	565	–	79	91	88	377	80	–
CCOC(=O)c1ccc(NC(=O)CSC(=S)N2CCc3cc(OC)c(OC)cc3[C@H]2C[C@H]2C[C@H]3c4cc(OC)c(OC)cc4CCN3C[C@@H]2CC)cc1	4360	4670	1900	2470	2710	2720	5160	2900	1660
CC[C@H]1CN2CCc3cc(OC)c(OC)cc3[C@@H]2C[C@@H]1C[C@@H]1c2cc(OC)c(OC)cc2CCN1C(=S)SCc1ccccc1	2540	–	–	1980	2020	1890	2740	2070	1310
CC[C@H]1CN2CCc3cc(OC)c(OC)cc3[C@@H]2C[C@@H]1C[C@@H]1c2cc(OC)c(OC)cc2CCN1C(=S)SCC(=O)Nc1ccc(Br)cc1	3870	5280	1510	1600	2770	2190	5650	2800	1700
CC[C@H]1CN2CCc3cc(OC)c(OC)cc3[C@@H]2C[C@@H]1C[C@@H]1c2cc(OC)c(OC)cc2CCN1C(=S)SCC(=O)c1ccc(Cl)cc1	3590	5720	2690	2450	2700	2310	3170	3200	1950
CC[C@H]1CN2CCc3cc(OC)c(OC)cc3[C@@H]2C[C@@H]1C[C@H]1NCCc2cc(OC)c(OC)cc21 [EMETINE]	–	37	–	–	–	27	–	–	37
CC[C@H]1CN2CCc3cc(OC)c(OC)cc3[C@@H]2C[C@@H]1C[C@@H]1c2cc(OC)c(OC)cc2CCN1C(=S)SCCC(N)=O	> 10000	9220	5200	> 10000	6560	4730	> 10000	> 10000	3390
CCCCCCSC(=S)N1CCc2cc(OC)c(OC)cc2[C@H]1C[C@H]1C[C@H]2c3cc(OC)c(OC)cc3CCN2C[C@@H]1CC	5980	3660	3030	2300	3210	1610	3660	3190	1590
